Assay outcomes as filed in PubChem.
Hits are enriched below; roughly 3.7% of the tested compounds scored in any of these assays.
TAAR1 antagonist = antagonists of human TAAR1; CHO RD-HGA16 TAAR1, Fluo-8 calcium fluorescence, antagonist; 1.5% of 360,000 active; inhibition, % at 3 µM; Q96RJ0;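 active = inhibition above a per-plate cutoff, the mean inhibition of test compounds on that plate plus 3 SD, cut at about 49% in these data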;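 also: 0% = DMSO plus EC80 beta-PEA response and 100% = DMSO alone without agonist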
Target sequence (Q96RJ0 whole entry, looked up): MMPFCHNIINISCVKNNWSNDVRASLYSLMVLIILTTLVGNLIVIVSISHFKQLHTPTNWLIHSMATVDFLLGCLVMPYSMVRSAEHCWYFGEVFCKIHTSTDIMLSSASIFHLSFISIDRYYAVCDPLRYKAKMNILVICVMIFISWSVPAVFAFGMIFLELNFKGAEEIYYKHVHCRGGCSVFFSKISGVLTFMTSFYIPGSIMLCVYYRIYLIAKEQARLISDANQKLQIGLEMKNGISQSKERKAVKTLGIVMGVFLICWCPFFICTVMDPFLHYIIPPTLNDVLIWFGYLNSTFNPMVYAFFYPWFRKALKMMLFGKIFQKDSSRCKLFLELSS
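Test system – hTAAR1-expressing CHO RD-HGA16 cells, Gα16-coupled · Reagent – β-PEA at EC80 concentration, post-compound challenge · Compound dosing – 3 µM, single point · Timing – 140 s kinetic read after compound, 140 s after agonist · Detection – Fluo-8 intracellular calcium dye fluorescence, real-time kinetic reads · Control set – DMSO and EC80 PEA controls · Repeats – n of 1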
HCV core dimer = blocks dimerization of HCV core protein; TR-FRET GST/Flag-core106 dimerization, 1536-well; inhibition, % at 5 µM; 0.33% of 300,000 active; AID 1899;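 active = inhibition above the mean of all tested compounds plus 3 SD, set per screening campaign, cut at about 45% in these data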
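Material: GST/Flag-tagged HCV core106 proteins. Incubation: 4 h, 22.5 °C incubation. Read-out basis: inhibition (%) from 671 over 617 nm ratio. Measured by: TR-FRET, excitation 340 nm, emission 617 and 671 nm.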
rCAG binder = binds r(CAG) RNA repeats; r(CAG) RNA repeat, TO-PRO-1 dye displacement fluorescence; inhibition, % at 3 µM; 1.3% of 370,000 active; AID 651821;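 active = inhibition above the plate cutoff, the mean of all test compounds on that plate plus 3 SD, cut at about 35% in these data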;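 also: 0% = DMSO alone and 100% = 100 µM mitoxantrone as full dye displacement; higher means more dye released from RNA so lower well fluorescence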
TAAR1 agonist = agonists of human TAAR1; Q96RJ0; AID 624467; 0.99% of 360,000 active; CHO RD-HGA16 TAAR1, Fluo-8 calcium fluorescence; vehicle wells 0%, saturating PEA agonist 100%; activation, % at 3 µM;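 active = activation above the mean activation of all test compounds in the run plus 3 SD, cut at about 38% in these data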
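Assay system: CHO-derived RD-HGA16 cells with stable Gα16 and human TAAR1; timing: 17-24 h seeding, 75 min 37 °C dye, 30 min RT; read-out: % activation from peak over basal fluorescence ratio, DMSO-to-PEA scaled; measured by: kinetic Fluo-8 calcium fluorescence; benchmarks: low control DMSO, high control PEA (EC100); doses: 3 µM single concentration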
HCV NS3 hel inh = inhibitors of Hepatitis C virus NS3 helicase | inhibition, % at 10.9 µM | 0.56% of 290,000 active | NS3 helicase DNA unwinding, Cy5 molecular beacon fluorescence | AID 1800;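 active = inhibition above the mean of all tested compounds plus 3 SD, set per campaign, cut at about 35% in these data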;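 also: 0% = DMSO wells and 100% = thioflavine S control wells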
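Assay system – hepatitis C virus NS3 helicase domain fragment enzyme · Buffer or medium – MOPS pH 6.5, MgCl2, DTT, Tween20, BSA · Reagent – Cy5/quencher beacon DNA duplex and ATP to start · Compound – single 10.9 µM dose · Timing – 1 h at 25 °C · Technique – Cy5 beacon fluorescence read at start and 1 h · Measure – % inhibition of unwinding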
NS3 helicase cf = HCV NS3 helicase inhibition, confirmation assay; shares compounds with HCV NS3 hel inh; NS3 helicase DNA unwinding, Cy5 molecular beacon fluorescence; inhibition, % at 10.9 µM; 31% of 1,600 active; AID 1943;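 active = inhibition above the mean of all tested compounds plus 3 SD, cutoff set per campaign, cut at about 36% in these data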
FID counter trip = counter-screen for HCV NS3 helicase inhibitors: DNA intercalator displacement. shares compounds with HCV NS3 hel inh. DNA fluorescent intercalator displacement, fluorescence. inhibition, % at 7.9 µM. 4% of 1,600 active; in the data active = inhibition above about 37%;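 also: 0% = vehicle and 100% = reference compound; higher means more displacement of ethidium bromide from the DNA hairpin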
An asterisk follows results filed as active; . = no result shown.

SMILES	TAAR1 antagonist	HCV core dimer	rCAG binder	TAAR1 agonist	HCV NS3 hel inh	NS3 helicase cf	FID counter trip
CCOC(=O)Cc1csc(N/N=C/c2ccc(Cl)cc2)n1	-15.2	0.6	4.3	14.2	-22.9	.	.
COc1cc(SSc2cc(OC)cc([N+](=O)[O-])c2N)c(N)c([N+](=O)[O-])c1	-9.6	-95.5	19.1	15.5	28.7	6.8	14.9
O=C(NCCc1c[nH]c2ccccc12)OCc1cn(Cc2ccccc2C(F)(F)F)nn1	.	.	2.4	.	.	.	.
CC1CCCN(S(=O)(=O)c2ccc(C(=O)Nc3nnc(-c4ccccc4Cl)o3)cc2)C1 (configuration not stated)	-2.6	10.4	4.0	6.8	11.1	.	.
COc1ccccc1CNc1nc(NCCNC(C)=O)c2sccc2n1	-4.4	.	0.9	2.2	.	.	.
CC1(C(=O)NS(=O)(=O)c2ccc(C#N)cc2)CCN1C(=O)C1(c2ccc(Cl)cc2)CCC1 (configuration not stated)	-2.0	.	15.4	4.6	.	.	.
CCOC(=O)[C@@]12CCCC3=C1N(CCC3)C(=O)[C@H]2CC(=O)NCc1ccccc1	.	.	-2.0	.	.	.	.
O=C(O)c1ccc(-n2nc(C(F)(F)F)c3c2-c2ccoc2CC3)cc1	-2.6	-0.2	13.3	3.8	37.0*	51.3*	-14.5
CCCCCN1CCCCC(NC(=O)c2cc(OC)c(OC)c(OC)c2)C1=O (configuration not stated)	.	.	-1.5	.	.	.	.
CCCCOCCCNC(=O)C[C@H]1C[C@@]2(C(=O)OC)C(=C[C@H](COCc3ccccc3)O[C@@H]2C)N(CCc2ccc(OC)c(OC)c2)C1=O	.	.	-0.3	.	.	.	.
CCCOC(=O)/C(=C\C=C\c1ccco1)NC(=O)c1ccccc1	-16.6	28.5	18.2	8.8	40.3*	-5.5	-13.6
CC(=O)CC[C@H]1CC[C@]2(CCCN(C(=O)c3ccno3)C2)O1	.	.	1.0	.	.	.	.
Cc1ccc(S(=O)(=O)N(CC(=O)NCCSc2ccccn2)c2ccc(C)c(C)c2)cc1	6.8	-4.7	3.1	5.0	-11.0	.	.
Cc1cc2c(c(=O)o1)[C@@]1(C(=O)N(C)c3cc(Br)ccc31)C1=C(CCCC1=O)O2	-7.1	.	-0.5	1.8	.	.	.
COc1ccc(C(=O)/C=C/c2ccc(OC)c(O)c2)c(F)c1	14.7	4.8	4.3	0.1	1.4	.	.
O=C(OCC(=O)c1c[nH]c2ccccc12)c1ccc(OC(F)F)cc1	26.1	.	7.5	10.8	.	.	.
CC(=C\c1ccccc1)/C=C1/SC(=S)N(CCC(=O)O)C1=O	-3.2	3.6	7.1	1.6	51.2*	65.0*	-9.0
CNS(=O)(=O)c1cccc(C(=O)OCC(=O)c2c(N)n(C)c(=O)n(C)c2=O)c1	-25.2	-4.6	-0.1	4.8	15.0	.	.
CC1CCN(c2ccc(C(=O)O)cc2NS(=O)(=O)c2ccc(Cl)s2)CC1	.	.	28.9	.	.	.	.
CC(C)(C)NC(=O)NC(=O)CSc1cccc(C(F)(F)F)c1	-0.7	0.8	-9.1	4.6	36.7*	-9.7	7.0
O=C(NCc1ccc2c(c1)OCO2)c1ccc(Br)cc1	-6.3	-0.2	-2.5	1.6	8.0	.	.
CC1(NC(=O)c2ccc(C#Cc3cccc(F)c3)cn2)COC1	.	.	-0.5	.	.	.	.
COC(=O)c1c(NC(=O)COC(=O)c2ccccc2O)sc2c1CCCCC2	-17.6	0.3	2.9	2.6	4.7	.	.
O=c1cc2oc3cc(O)c(O)cc3c(-c3ccccc3O)c-2cc1O	.	.	.	.	51.4*	101.9*	-76.1
CCOC(=O)n1c(=O)n(C)c2ccc(Br)cc21	-5.1	-1.1	-1.4	8.3	112.0*	-3.3	6.0
SMILES	TAAR1 antagonist	HCV core dimer	rCAG binder	TAAR1 agonist	HCV NS3 hel inh	NS3 helicase cf	FID counter trip
CC(C)CN1C(=O)[C@]2(CC(=O)N(C)C2c2ccccc2)c2cc(-n3cc(CCCC#N)nn3)ccc21 (some centres not stated)	.	.	0.2	.	.	.	.
COc1ccc(NS(=O)(=O)c2cccc(C(=O)NNC(=O)NCCCl)c2)cc1	-27.1	-2.5	3.3	3.6	68.6*	-13.8	-5.5
Oc1ccc(Cl)cc1CNCc1ccc(Cl)cc1	7.9	7.6	1.1	48.8*	.	.	.
Cc1ccc(C2C(C#N)=C(N)SC(N)=C2C#N)c(C)c1	.	41.6	.	.	36.5*	-15.4	6.4
C=CCSc1n[nH]c(-c2ccc(OC)cc2)n1	5.5	-3.1	-0.6	3.2	38.6*	-17.0	-2.3
O=C(Nc1ccc(N2CCCC2)cc1)c1cccc(-c2cc3ccccc3oc2=O)c1	-11.3	34.8	14.3	4.0	-21.1	.	.
O=C(COC(=O)/C=C/c1ccco1)Nc1cccc([N+](=O)[O-])c1	-4.4	-0.9	2.8	7.0	38.1*	-18.3	-4.8
